According to the RNAGym collection of RNA variant scans (doi:10.1126/science.aae0568):
This sample holds only a part of the variants without activity.

B1: tRNA (parent)
chain: GUUCCGUUGGCGUAAUGGUAACGCGUCUCCCUCCUAAGGAGAAGACUGCGGGUUCGAGUCCCGUACGGAACG

Variants of: B1
Experiment: yeast fitness relative to wild type (ratio to wild type); higher = fitter; tRNA-Arg(CCU), competitive growth, 37 C, YPD
Outline: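 Amplicons of the tRNA-Arg(CCU) gene were sequenced, 100-nucleotide paired-end, from the start population and from each end population of a pooled yeast competition. The competition, in six parallel replicates, lasted 24 hours in YPD at 37°C. Fitness relative to wild type was calculated from changes in genotype frequencies. Genotypes had to have ≥ 100 starting reads, and estimates < 0.5 were set to 0.5.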

Row | Variant | yeast fitness
1 | U19G C22U A70U | 0.746
2 | U19C U26C C27A C30G U54A G56A | ≤ 0.5
3 | U19C C24G A37U U54G U64A | ≤ 0.5
4 | U19C C24U | 0.969
5 | A20G G25A C31G C62A | ≤ 0.5
6 | U19C A20U C29U G41C | ≤ 0.5
7 | U19C C49G G67U | 0.599
8 | A20G C46G C49G | 0.565
9 | A20G C29A A40U C62G | ≤ 0.5
10 | A20G G38C A45C G51A | ≤ 0.5
11 | A20C C61U | 0.806
12 | U19C C31U C33G G41A C49G U54C U59C G63A | ≤ 0.5
13 | A20C U28A C62U G67A | ≤ 0.5
14 | U19C A40C G41C | 0.594
15 | A20C U32A C34G A57C C66U | ≤ 0.5
16 | U19C G48C C66U | 0.712
17 | U19C C24U C30A | 0.631
18 | A20C C24U C27G C49A U53C C62G | ≤ 0.5
19 | U19C A21G U26G G48C | 0.624
20 | A20C C24U G68C | 0.542
21 | A20G A57C C62G C66G | ≤ 0.5
22 | U19C A65G | 1
23 | U19G A43U G51U A65G G68A | ≤ 0.5
24 | A20G C29A C49U G63A | ≤ 0.5

Row | Variant | yeast fitness
25 | U19G U32G G51C A57U | ≤ 0.5
26 | U19A C24A C30G C34U G52C | ≤ 0.5
27 | A20C C33U A37G C49G A57G | ≤ 0.5
28 | A20G C22U G51C | ≤ 0.5
29 | A20G C24G G52C | ≤ 0.5
30 | U19A C29U C55A A57C U59C | ≤ 0.5
31 | A20C A21G G50C A65C | ≤ 0.5
32 | A20G G50C G63C G67C | ≤ 0.5
33 | U19C A20U | 0.941
34 | U19C A42U C46U C55G G63C | ≤ 0.5
35 | U19G G58C G67C | 0.61
36 | U19G A20U | 0.955
37 | A20G G41C A70U | 0.622
38 | A20C C29U U32A | ≤ 0.5
39 | A20G C22G C30U U54C | ≤ 0.5
40 | U19C A20C C24A G56A | ≤ 0.5
41 | A20G C24G C66U | 0.527
42 | A20G C46U A70U | 0.878
43 | A20C C27U A36G | 0.62
44 | A20G A21G C24U U59C C62A | ≤ 0.5
45 | A20C C22U C61G | ≤ 0.5
46 | U19A C61U | 0.983
47 | U19A C61A | 0.673
48 | A20G A43U U64C | 0.704

Row | Variant | yeast fitness
49 | U19G C61G | 0.575
50 | A20G A40C A42U A43C | ≤ 0.5
51 | A20G A21U A42C | 0.547
52 | U19C C27G C30U | 0.55
53 | U19G A42U | 0.991
54 | A20C A21G A57G | 0.744
55 | A20G A21U A70U | ≤ 0.5
56 | U19C C66U | 0.855
57 | U19A G39C | 0.742
58 | U19A G39A | 0.846
59 | A20C G48C A70C | 0.649
60 | A20G G56C G68C | 0.6
61 | A20C C31A G48A U59C | ≤ 0.5
62 | U19C A20C C31G A70C | ≤ 0.5
63 | A20G A21G C29G | 0.543
64 | U19C A21G U26G C49U | 0.745
65 | U19C C33A A36C C55U | ≤ 0.5
66 | A20G A40C A42U A43C G48A A69C | ≤ 0.5
67 | G18C U26G | 0.644
68 | A20G C55U | 0.82
69 | A20G G44A | 0.962
70 | A20G C27U U28G | 0.565
71 | U19A A20C A21G C30G A43G C55G | ≤ 0.5
72 | A20C C29U C49G | 0.612

Row | Variant | yeast fitness
73 | A20C U26G | 0.572
74 | A20C C29G G51A | 0.646
75 | U19C G50A | 0.833
76 | G18U C34U | ≤ 0.5
77 | U19A G56A | 1
78 | A20C U64A G67A | ≤ 0.5
79 | U19A U28C A69C | 0.674
80 | A20C C31U A40G G52C A65G | 0.551
81 | U19C G50A C55A | ≤ 0.5
82 | U19A C31G G44C | ≤ 0.5
83 | A20C C46G A70G | 0.668
84 | A20C C30A C33U C34U C49A C62G | ≤ 0.5
85 | A20G C31A C34G A45U | ≤ 0.5
86 | U19C G25A G44C U47A | ≤ 0.5
87 | U19G G39A A40G | 0.56
88 | U19C C34U A43U G52C | ≤ 0.5
89 | U19G G38A G50A | ≤ 0.5
90 | G18U U26A U59C C66A A70U | ≤ 0.5
91 | A20G C24G U32C G51A | ≤ 0.5
92 | U19A C30U C31A G58A G67C | ≤ 0.5
93 | U19G G41C C66U | ≤ 0.5
94 | U19C C24U C27G G38C A57U C60A C62G | ≤ 0.5
95 | A20C C24U C49U | 0.602
96 | U19C C61G | 0.691

Row | Variant | yeast fitness
97 | A20G C30U C46A G63U | ≤ 0.5
98 | A20C U59C A69C | 0.705
99 | U19C G25A | 0.969
100 | U19C G23A C29G | ≤ 0.5
101 | A20G C27A C31A | ≤ 0.5
102 | A20G C33U G39A A57G U59C | 0.517
103 | A20C A43C G68U | ≤ 0.5
104 | A20G G56A A57C | 0.574
105 | G18U A21U G52A | ≤ 0.5
106 | G18C U35A A45C C62U | 0.542
107 | A20G C24U G25A U35A C60U A70G | 0.655
108 | U19C C33G A57G C61G A69G | 0.65
109 | A20G A36C C49G U54C | ≤ 0.5
110 | A20C U53A | 0.767
111 | A20C G41A G58U | 0.706
112 | A20C C33A G41C C49G | 0.519
113 | U19A A45G G68C | ≤ 0.5
114 | A20C A36G G48A C49U | ≤ 0.5
115 | A20C C24G C27A G44A U59G A65C | ≤ 0.5
116 | A20C C46A | 1.04
117 | A20G G25C C33G C60A | ≤ 0.5
118 | U19A C22G C24U C33G A36G | 0.581
119 | U19C C31G U35A C61A A69C | 0.504
120 | A20C C34A A37G C46A | 0.541

Row | Variant | yeast fitness
121 | A20C A37C | 0.762
122 | U19A U47A G52C | ≤ 0.5
123 | U19A A20U U53C | ≤ 0.5
124 | U19C A70C | 1.03
125 | U19C A70U | 0.953
126 | A20G C29G G63C | ≤ 0.5
127 | U19A C22U A40U G51C | ≤ 0.5
128 | A20C A37C A43G C55U | ≤ 0.5
129 | A20C G25C G38C A43G | ≤ 0.5
130 | A20G C22U G50C G63C G67C | ≤ 0.5
131 | A20G A40C | 0.803
132 | A20G A40U | 0.92
133 | U19C A42U C46U C55G | ≤ 0.5
134 | A20C G68A | 0.843
135 | A20C C55G | 0.59
136 | U19C G48A C62A | 0.91
137 | A20C A21C C27U C46A | 0.6
138 | G18C U47C | 0.658
139 | U19G A37G A65U | 0.61
140 | U19C A37U C62A U64C | 0.725
141 | A20C C29U C49G A70U | ≤ 0.5
142 | A20C U54C C55U | ≤ 0.5
143 | U19A C29G U54C | ≤ 0.5
144 | U19G G38C A57U | 0.552

Row | Variant | yeast fitness
145 | A20C U28A | 0.672
146 | A20G A57G C62U A69G | 0.772
147 | A20G C22G C27G C30U C31G G51C | ≤ 0.5
148 | U19G C22U G52A | ≤ 0.5
149 | U19C G38C G44C C46A | 0.872
150 | A20G G23A A65G | 0.574
151 | U19C A40G G48A | 0.718
152 | A20C C46A C49G G63A | ≤ 0.5
153 | A20G G23C C31U A57U C66U | ≤ 0.5
154 | U19A C46U G67A | 0.957
155 | U19G U64C | 0.841
156 | A20C A70G | 0.925
157 | U19C C22A G23A C34U A57C C66U A69C | ≤ 0.5
158 | U19C G23A G38A | 0.634
159 | A20G C31U A42U C46U C66G | 0.714
160 | U19C A69G | 0.788
161 | U19C A69C | 0.991
162 | U19C U28C C49A | 0.584
163 | U19A G23C C30G U47A | 0.594
164 | U19C C46G A65G | 0.716
165 | A20C A37G C49G U53A C60U A69C | 0.57
166 | A20G G50A | 0.905
167 | U19A C30U G38C | 0.694
